This note sets out measurements from ChEMBL document CHEMBL1135694, “Optimization of alkylidene hydrazide based human glucagon receptor antagonists. Discovery of the highly potent and orally available 3-cyano-4-hydroxybenzoic acid [1-(2,3,5,6-tetramethylbenzyl)-1H-indol-4-ylmethylene]hydrazide” (J Med Chem, 2002).

Data set [1] can be described thus: Turnover in rat liver microsomes. Type of data set: ADME, Microsome. In a few lines:
(§1)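 Rat liver microsomes (0.331 mg/mL protein) with 10 µM compound, 1 mM UDP-GA and 1 mM NADPH in KH2PO4 buffer, pH 7.4, at 37 °C. Sampled at 0-30 min (n = 3), stopped with MeCN. Rate was taken from parent disappearance by LC-MS.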

The target in data set [2] is Glucagon receptor (Homo sapiens, UniProt P47871). The data set is described as follows: In vitro binding affinity for recombinant human glucagon receptor (hGGR) in BHK cells. Format: cell-based. In a few lines: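 Membranes (4 µg) from BHK cells expressing the cloned human glucagon receptor. Compounds were diluted in DMSO, and a glucagon standard curve was run. IC50 given as mean ± SD, n = 3.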
Glucagon receptor (Homo sapiens, UniProt P47871), sequence (P47871 whole entry): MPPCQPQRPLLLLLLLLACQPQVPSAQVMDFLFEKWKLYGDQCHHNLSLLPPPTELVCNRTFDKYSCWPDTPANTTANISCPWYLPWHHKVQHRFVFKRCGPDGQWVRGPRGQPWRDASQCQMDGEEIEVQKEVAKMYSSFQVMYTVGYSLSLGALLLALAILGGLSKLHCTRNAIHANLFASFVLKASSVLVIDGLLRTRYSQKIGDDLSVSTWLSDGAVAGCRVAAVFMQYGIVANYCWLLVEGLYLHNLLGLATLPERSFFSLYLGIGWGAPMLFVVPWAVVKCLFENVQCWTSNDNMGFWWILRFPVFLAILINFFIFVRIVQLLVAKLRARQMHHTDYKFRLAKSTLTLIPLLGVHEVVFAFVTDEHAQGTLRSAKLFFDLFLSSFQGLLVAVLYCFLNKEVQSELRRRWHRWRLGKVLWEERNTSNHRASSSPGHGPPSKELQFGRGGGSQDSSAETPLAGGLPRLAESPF

The species entered for data set [3] is Rattus norvegicus. Nature of the data set: Inhibitory activity against glucogon-stimulated glucose production from isolated primary rat hepatocytes. The conditions noted are these: hepatocyte. Format: functional. In short, it runs like this: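 Hepatocytes came from fed male Sprague-Dawley rats by two-step perfusion and were glycogen-loaded with 15 mM glucose and 10 nM insulin for 24 h. Cells were then given compound (0-1000 nM) plus 0.5 nM glucagon for 70 min in HEPES/bicarbonate buffer with 0.1% HSA, pH 7.4, 37 °C. Released glucose and glycogen were measured. Ki came from Schild analysis; mean ± SEM of four hepatocyte preparations.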

Data set [4] is described as follows: Oral bioavailability in dog. Format: ADME, organism-based, Canis lupus familiaris. The conditions noted are these: in vivo. In a few lines: (§2)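 Four purpose-bred male beagle dogs, 11-19 kg, 15-18 months old. Dosed 0.5 mg/kg intravenously, or 2.0 mg/kg perorally by gavage using the same dosing solution as the iv dose. Blood was sampled at set times from predose to 4 h postdose and assayed by LC-MS-MS. PK parameters were derived by noncompartmental analysis; half-lives are given as harmonic means.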

Data set [5] deals with Glucagon receptor (Rattus norvegicus, UniProt P30082). The data set is described as follows: (§3) In vitro binding affinity towards rat glucagon receptor.
Glucagon receptor (Rattus norvegicus, UniProt P30082), sequence (P30082 whole entry): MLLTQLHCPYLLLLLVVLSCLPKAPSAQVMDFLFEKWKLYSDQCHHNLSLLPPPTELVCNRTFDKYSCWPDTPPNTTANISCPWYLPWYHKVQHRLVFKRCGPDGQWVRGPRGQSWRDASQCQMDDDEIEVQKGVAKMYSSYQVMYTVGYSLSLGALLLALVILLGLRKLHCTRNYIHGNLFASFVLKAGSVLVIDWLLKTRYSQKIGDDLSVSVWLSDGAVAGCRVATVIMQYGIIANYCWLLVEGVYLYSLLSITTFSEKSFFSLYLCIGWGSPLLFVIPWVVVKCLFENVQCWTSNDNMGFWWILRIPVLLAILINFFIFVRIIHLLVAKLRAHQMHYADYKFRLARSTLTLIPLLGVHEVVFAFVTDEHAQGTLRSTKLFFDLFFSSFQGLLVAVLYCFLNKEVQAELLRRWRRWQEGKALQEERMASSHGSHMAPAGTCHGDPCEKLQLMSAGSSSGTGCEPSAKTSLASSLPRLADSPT
The target in data set [6] is Glucagon receptor (Rattus norvegicus) (UniProt P30082). The description is as §3.
Glucagon receptor (Rattus norvegicus), sequence (P30082 whole entry): as above
The nature of data set [7]: Half life period after intravenous administration (0.5 mg/kg) in dog was determined. Type of data set: ADME, organism-based, Canis lupus familiaris. The note with it: in vivo. In a few lines:
as §2

Data set [8] is described as follows: tmax after peroral administration (2 mg/kg) in dog was determined; range 30-45. Type of data set: ADME, organism-based, Canis lupus familiaris. The note with it: in vivo, po. In a few lines: as §2
Data set [9] in a line: tmax in dog was determined; range 30-45. The conditions noted are these: in vivo.
Data set [10] is filed under the species Rattus norvegicus. Nature of the data set: In vitro metabolic turnover in rat liver microsomes was determined. Format: functional. The conditions noted are these: Microsome. In a few lines: as §1

The compound `Cc1cc(C)c(C)c(Cn2ccc3c(/C=N/NC(=O)c4ccc(O)c(C#N)c4)cccc32)c1C` had a Metabolism in data set [1] of 34 pmol/min/mg. Also, the values for the IC50 in data set [2] and in data set [5] were 2.3 nM and 0.43 nM, respectively. The same compound gave an inhibition constant (Ki) in [3] of 14 nM. Also, in [4], the bioavailability amounted to 15%. Besides, the Kb in [6] was found to be 0.38 nM. This compound gave a half-life in data set [7] of 66.6 min. Moreover, the Tmax in data set [8] and in data set [9] was 30 min each time.

`O=C(N/N=C/c1ccc(CO)c2ccccc12)c1ccc(O)c(Cl)c1Cl`: the half-inhibitory concentration (IC50) in data set [2] stood at 53.8 nM. In data set [10], the Metabolism (pM min-1 mg-1) is 103.

In [1], `O=C(N/N=C/c1cccc2c(CO)cccc12)c1ccc(O)c(Cl)c1` came in with a Metabolism of 225 pmol/min/mg. Further, the concentration for half-maximal inhibition (IC50) in [2] is 200 nM.

In data set [1], `Cc1cc(C)c(C)c(Cn2ccc3c(/C=N/NC(=O)c4ccc(O)c(Cl)c4)cccc32)c1C` gave a Metabolism of 105 pmol/min/mg. In addition, the half-maximal inhibitory concentration (IC50) in data set [2] stood at 5.3 nM.

In turn, `O=C(N/N=C/c1ccc(OCCNCc2ccccc2OC(F)(F)F)c2ccccc12)c1ccc(O)c(Cl)c1` returned a Metabolism in data set [1] of 233 pmol/min/mg. Further, the half-inhibitory concentration (IC50) in data set [2] turned out to be 54.3 nM.

As to `CCN(CC)C(=O)Cc1ccc(/C=N/NC(=O)c2ccc(O)c(Cl)c2)c2ccccc12`, in data set [1], the Metabolism was 323 pmol/min/mg. Besides, the half-inhibitory concentration (IC50) in data set [2] is 22.6 nM.

`COc1cc(/C=N/NC(=O)c2ccc(O)c(Cl)c2)ccc1NC(=O)COc1ccc(OC(F)(F)F)cc1` had a Metabolism in data set [1] of 136 pmol/min/mg. For the same compound, the IC50 in data set [2] stood at 73 nM.

In turn, `O=C(N/N=C/c1ccc(NC(=O)C2CCCC2)c2ccccc12)c1ccc(O)c(Cl)c1` returned a Metabolism in data set [1] of 134 pmol/min/mg. In addition, in data set [2], the IC50 worked out at 38.8 nM.

Take `CC1CCCCN1C(=O)Cc1ccc(/C=N/NC(=O)c2ccc(O)c(C#N)c2)c2ccccc12` (configuration not stated): the Metabolism in data set [1] was 65 pmol/min/mg. In addition, the 50% inhibitory concentration (IC50) in data set [2] is 11.6 nM.

`O=C(N/N=C/c1ccc(CC(=O)N2CCN(Cc3ccccc3)CC2)c2ccccc12)c1ccc(O)c(Cl)c1`: the Metabolism in [1] stood at 359 pmol/min/mg. Besides, the 50% inhibitory concentration (IC50) in [2] is 9.2 nM.
